Calls of active or inactive are those of the source. The calls are words filed in the database; no cut-off is given here.
How the values were obtained:
Mus musculus [1] = experiment: Anticonvulsant activity in STD-dd mouse assessed as protection against hind-limb extensor component of maximal electroshock seizure at 100 mg/kg, po administered via gavage measured 2 hrs after drug dosing; format: functional, organism-based; design: dose 100 mg/kg
Procedure, shortened: (§1)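 Mice dosed by gavage as a suspension in 5% tragacanth solution. Maximal electroshock was given as 60-Hz, 25-mA current for 0.2 s through corneal electrodes, 2 h after dosing. Protection was scored as prevention of hind-limb extension. Preliminary screen used 100 mg/kg. For ED50, groups of ten mice per dose level at ≥4 dose levels, with values calculated by Litchfield–Wilcoxon.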

Mus musculus [2] = experiment: Anticonvulsant activity in po dosed STD-dd mouse assessed as protection against hind-limb extensor component of maximal electroshock seizure administered via gavage measured 2 hrs after drug dosing; format: functional; procedure, shortened: as §1
[3] = Neurotoxicity in po dosed STD-dd mouse assessed as muscle incoordination administered via gavage by rotarod test; format: toxicity, organism-based, Muscle tissue; conditions: in vivo
Procedure, shortened: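 Gavage dosing as a suspension in 5% tragacanth solution, with ten mice per dose level at ≥4 levels. Rotarod test 2 h after dosing used a horizontal rod 2.5 cm in diameter rotating at 11 rpm. Minimal neurotoxicity end point was muscle incoordination, i.e. inability to stay on the rod. NTD50 was calculated by Litchfield–Wilcoxon.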

SMILES | Activity (Mus musculus [1]) | ED50 (Mus musculus [2]) | TD50 [3]
COc1ccc2onc(CS(N)(=O)=O)c2c1 | inactive |  | 
NS(=O)(=O)Cc1noc2ccccc12 [ZONISAMIDE] |  | 20 mg/kg | 
Cc1cccc2c(CS(N)(=O)=O)noc12 | inactive |  | 
CCNS(=O)(=O)Cc1noc2ccc(Cl)cc12 |  | 21 mg/kg | 
Cc1ccc2onc(CS(N)(=O)=O)c2c1 | inactive |  | 
CN1CCN(S(=O)(=O)Cc2noc3ccc(Br)cc23)CC1 |  | 88 mg/kg | 87 mg/kg
CCNS(=O)(=O)Cc1noc2ccc(F)cc12 |  | 32 mg/kg | 200 mg/kg
O=S(=O)(Cc1noc2ccccc12)N1CCN(c2ccccc2)CC1 | inactive |  | 
CC(C)NS(=O)(=O)Cc1noc2ccc(Cl)cc12 |  | 100 mg/kg | 
CN(C)S(=O)(=O)Cc1noc2ccc(Br)cc12 |  | 45 mg/kg | 100 mg/kg
NS(=O)(=O)Cc1noc2ccc(Cl)cc12 |  | 14 mg/kg | 52 mg/kg
O=C1NC(=O)C(c2ccccc2)(c2ccccc2)N1 [PHENYTOIN] |  | 10 mg/kg | 111 mg/kg
CNS(=O)(=O)Cc1noc2ccc(F)cc12 |  | 35 mg/kg | 168 mg/kg
CN(C)S(=O)(=O)Cc1noc2ccccc12 |  | 37 mg/kg | 
O=S(=O)(Cc1noc2ccccc12)NCCO | inactive |  | 
CCC1(CC)C(=O)NC(=O)N(C)C1=O [METHARBITAL] |  | 60.8 mg/kg | 87.9 mg/kg
CCCNS(=O)(=O)Cc1noc2ccccc12 | inactive |  | 
CN(C)NS(=O)(=O)Cc1noc2ccccc12 | inactive |  | 
CC(C)NS(=O)(=O)Cc1noc2ccccc12 |  | 56 mg/kg | 340 mg/kg
O=S(=O)(Cc1noc2ccccc12)N1CCCCC1 | inactive |  | 
NS(=O)(=O)Cc1noc2ccc([N+](=O)[O-])cc12 | inactive |  | 
O=S(=O)(Cc1noc2ccccc12)N1CCN(Cc2ccccc2)CC1 | inactive |  | 
CC(C)NS(=O)(=O)Cc1noc2ccc(Br)cc12 |  | 22 mg/kg | 93 mg/kg

SMILES | Activity (Mus musculus [1]) | ED50 (Mus musculus [2]) | TD50 [3]
CNS(=O)(=O)Cc1noc2ccc(Cl)cc12 |  | 20 mg/kg | 60 mg/kg
CN(C)CCCNS(=O)(=O)Cc1noc2ccccc12 | inactive |  | 
CN1CCN(S(=O)(=O)Cc2noc3ccc(F)cc23)CC1 |  | 100 mg/kg | 142 mg/kg
NS(=O)(=O)Cc1noc2cc(F)ccc12 |  | 19 mg/kg | 
CCNS(=O)(=O)Cc1noc2ccccc12 |  | 39 mg/kg | 223 mg/kg
NS(=O)(=O)CCCc1noc2ccccc12 |  | 39 mg/kg | 
O=S(=O)(Cc1noc2ccccc12)N1CCOCC1 | inactive |  | 
CCNS(=O)(=O)Cc1noc2ccc(Br)cc12 |  | 18 mg/kg | 66 mg/kg
CN1CCN(S(=O)(=O)Cc2noc3ccccc23)CC1 |  | 57 mg/kg | 
O=S(=O)(Cc1noc2ccccc12)Nc1ccccc1 | inactive |  | 
NS(=O)(=O)Cc1noc2ccc(Br)cc12 |  | 14 mg/kg | 60 mg/kg
NS(=O)(=O)CCc1noc2ccccc12 |  | 26 mg/kg | 
NS(=O)(=O)Cc1noc2ccc(F)cc12 |  | 15 mg/kg | 
CNS(=O)(=O)Cc1noc2ccccc12 |  | 23 mg/kg | 
CNS(=O)(=O)Cc1noc2ccc(Br)cc12 |  | 15 mg/kg | 
CC(C)NS(=O)(=O)Cc1noc2ccc(F)cc12 |  | 38 mg/kg | 109 mg/kg
CN(C)S(=O)(=O)Cc1noc2ccc(F)cc12 |  | 32 mg/kg | 350 mg/kg
COC(=O)c1ccccc1NS(=O)(=O)Cc1noc2ccccc12 | inactive |  | 
O=S(=O)(Cc1noc2ccccc12)NO |  | 32 mg/kg | 
NNS(=O)(=O)Cc1noc2ccccc12 | inactive |  | 
O=S(=O)(Cc1noc2ccccc12)NCc1ccccc1 | inactive |  | 
CN(C)S(=O)(=O)Cc1noc2ccc(Cl)cc12 |  | 57 mg/kg | 250 mg/kg
